Data: ChEMBL document CHEMBL5038571, “Design and Synthesis of EZH2-Based PROTACs to Degrade the PRC2 Complex for Targeting the Noncatalytic Activity of EZH2” (J Med Chem, 2021)
The source made the active and inactive calls. No cut-off for these calls is given here.

Key:
[1] = target: T1, Protein cereblon/Histone-lysine N-methyltransferase EZH2 (Homo sapiens) (UniProt Q15910+Q96SW2); assay: PROTAC activity at CRBN E3 ligase/EZH2 in PRC2 complex in human WSUDLCL2 cells assessed as downregulation of EED expression at 1 uM pretreated with lenalidomide for 4 hrs followed by compound addition and measured after 48 hrs by Western blot analysis; type: cell-based
T1 sequence (Q15910 whole entry, looked up): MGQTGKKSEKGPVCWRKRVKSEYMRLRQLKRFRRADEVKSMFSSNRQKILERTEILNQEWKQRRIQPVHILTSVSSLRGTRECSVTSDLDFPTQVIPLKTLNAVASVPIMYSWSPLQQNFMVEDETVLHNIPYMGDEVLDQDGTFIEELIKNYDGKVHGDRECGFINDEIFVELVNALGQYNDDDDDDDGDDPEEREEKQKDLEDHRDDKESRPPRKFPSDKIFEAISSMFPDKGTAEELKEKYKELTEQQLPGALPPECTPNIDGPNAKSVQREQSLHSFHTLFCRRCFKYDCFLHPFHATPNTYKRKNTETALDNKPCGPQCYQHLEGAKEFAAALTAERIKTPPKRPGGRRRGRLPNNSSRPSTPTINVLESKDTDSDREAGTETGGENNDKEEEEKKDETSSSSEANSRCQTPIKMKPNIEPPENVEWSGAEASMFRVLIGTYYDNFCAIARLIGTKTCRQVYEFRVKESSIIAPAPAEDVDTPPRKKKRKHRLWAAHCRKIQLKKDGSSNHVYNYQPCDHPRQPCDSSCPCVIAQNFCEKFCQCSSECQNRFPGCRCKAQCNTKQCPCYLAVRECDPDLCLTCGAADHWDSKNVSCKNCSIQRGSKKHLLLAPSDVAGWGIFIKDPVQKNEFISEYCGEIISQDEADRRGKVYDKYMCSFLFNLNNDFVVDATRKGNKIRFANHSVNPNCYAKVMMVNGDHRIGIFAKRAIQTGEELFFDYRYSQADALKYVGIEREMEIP
T1 sequence (Q96SW2 whole entry, looked up): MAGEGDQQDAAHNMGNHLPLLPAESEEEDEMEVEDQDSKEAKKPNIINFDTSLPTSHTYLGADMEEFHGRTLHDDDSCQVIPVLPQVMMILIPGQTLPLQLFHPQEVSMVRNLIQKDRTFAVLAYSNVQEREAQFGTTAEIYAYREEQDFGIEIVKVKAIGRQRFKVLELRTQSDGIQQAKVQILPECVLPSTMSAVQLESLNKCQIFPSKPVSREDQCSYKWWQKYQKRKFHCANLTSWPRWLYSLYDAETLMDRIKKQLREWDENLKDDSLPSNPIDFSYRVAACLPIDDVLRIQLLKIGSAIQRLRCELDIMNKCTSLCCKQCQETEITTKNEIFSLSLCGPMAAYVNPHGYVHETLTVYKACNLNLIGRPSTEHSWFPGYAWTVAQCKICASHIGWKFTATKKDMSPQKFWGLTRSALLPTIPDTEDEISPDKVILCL
Procedure, shortened: (§1)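 WSU-DLCL-2 cells pretreated 4 h with the named inhibitor, then compound added and incubated a further 48 h. EZH2, SUZ12, EED and RbAp48 measured by western blot (nitrocellulose transfer, skim-milk block, primary antibody overnight at 4 °C, chemiluminescent detection).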

[2] = target: T1, Protein cereblon/Histone-lysine N-methyltransferase EZH2 (Homo sapiens); assay: PROTAC activity at CRBN E3 ligase/EZH2 in PRC2 complex in human A2780 cells assessed as induction of SUZ12 degradation by measuring reduction in SUZ12 protein level at 1 uM incubated for 48 hrs by Western blot analysis; type: cell-based
Procedure, shortened: (§2)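 Cancer cell lines exposed to 1 μM compound for 48 h. Lysates immunoblotted (SDS-PAGE, nitrocellulose, 5% milk block, primary antibody overnight at 4 °C) for EZH2, SUZ12, EED, RbAp48 and H3K27me3. Bands quantified by densitometry and normalized to GAPDH.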

[3] = target: T1, Protein cereblon/Histone-lysine N-methyltransferase EZH2 (Homo sapiens); assay: PROTAC activity at CRBN E3 ligase/EZH2 in PRC2 complex in human WSUDLCL2 cells assessed as effect on RbAp48 mRNA expression at 1 uM incubated for 48 hrs by RT-qPCR analysis; type: cell-based
Procedure, shortened: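 WSU-DLCL-2 cells treated 48 h with 1 μM compound. Total RNA extracted with Trizol and reverse-transcribed. SYBR qPCR run as 95 °C 30 s, then 40 cycles of 95 °C 6 s and 60 °C 20 s. PRC2 subunit mRNA normalized to the DMSO-treated group; mean SD, t-test.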

[4] = target: T1, Protein cereblon/Histone-lysine N-methyltransferase EZH2 (Homo sapiens); assay: PROTAC activity at CRBN E3 ligase/EZH2 in PRC2 complex in human SK-OV-3 cells assessed as induction of SUZ12 degradation by measuring reduction in SUZ12 protein level at 1 uM incubated for 48 hrs by Western blot analysis; type: cell-based
Procedure, shortened: (§3)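 Cells cultured in DMEM or RPMI 1640 with 10% FBS and 1% penicillin-streptomycin, 37 °C, 5% CO2; exposed to 1 μM compound for 48 h. Lysates run on SDS-PAGE and transferred to nitrocellulose. Blocked 2 h in 5% skim milk, primary antibody overnight at 4 °C, then secondary antibody. Chemiluminescent detection of PRC2 subunits and H3K27me3.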

[5] = target: T1, Protein cereblon/Histone-lysine N-methyltransferase EZH2 (Homo sapiens); assay: PROTAC activity at CRBN E3 ligase/EZH2 in PRC2 complex in human A2780 cells assessed as reduction in H3K27me3 level at 1 uM incubated for 48 hrs by Western blot analysis; type: cell-based; procedure, shortened: as §2
NCI-H1299 = assay: Antiproliferative activity against human NCI-H1299 cells harboring SWI/SNF mutant assessed as inhibition of cell growth at 10 uM treated for 9 days by optical microscopic analysis; type: functional, cell-based; details: time 9.0 day
Procedure, shortened: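 Cells seeded at 5 × 10³ per well, grown 24 h, then exposed to compound at 10 μM for 9 days with medium refreshed. Cells were photographed and counted on days 1, 3, 5, 7 and 9. For lines 1-2, EZH2-targeting or control shRNA was induced in the cells. Mean SD of three independent experiments; t-test against control.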

[6] = target: T1, Protein cereblon/Histone-lysine N-methyltransferase EZH2 (Homo sapiens); assay: PROTAC activity at CRBN E3 ligase/EZH2 in PRC2 complex in human WSUDLCL2 cells assessed as downregulation of RbAp48 expression at 1 uM pretreated with EED226 for 4 hrs followed by compound addition and measured after 48 hrs by Western blot analysis; type: cell-based; procedure, shortened: as §1
[7] = target: T1, Protein cereblon/Histone-lysine N-methyltransferase EZH2 (Homo sapiens); assay: PROTAC activity at CRBN E3 ligase/EZH2 in PRC2 complex in human WSUDLCL2 cells assessed as downregulation of RbAp48 expression at 1 uM pretreated with MLN4924 for 4 hrs followed by compound addition and measured after 48 hrs by Western blot analysis; type: cell-based; procedure, shortened: as §1
[8] = target: T1, Protein cereblon/Histone-lysine N-methyltransferase EZH2 (Homo sapiens); assay: PROTAC activity at CRBN E3 ligase/EZH2 in PRC2 complex in human WSUDLCL2 cells assessed as induction of EZH2 degradation incubated for 48 hrs by Western blot analysis; type: cell-based; details: dose 1-10 µM
Procedure, shortened: (§4)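 WSU-DLCL-2 cells treated 48 h (1 μM for the single-concentration screen), lysed; SDS-PAGE, nitrocellulose transfer, 5% milk block, primary antibody 4 °C overnight, chemiluminescence. Bands quantified by densitometry, normalized to GAPDH, expressed relative to DMSO-treated cells; mean ± SD of three independent experiments, t-test.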

MDA-MB-468 = assay: Downregulation of CENPK mRNA expression in human MDA-MB-468 cells at 10 uM incubated for 48 hrs by qRT-PCR analysis; type: functional, cell-based
Procedure, shortened: (§5)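 Cells treated 48 h. Total RNA extracted with Trizol, reverse-transcribed, and SYBR RT-qPCR run: 95 °C 30 s, then 40 cycles of 95 °C 6 s and 60 °C 20 s. mRNA normalized to the DMSO-treated group. Mean SD of three independent experiments, t-test versus DMSO.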

A549 = assay: Downregulation of TACC3 mRNA expression in human A549 cells at 10 uM incubated for 48 hrs by qRT-PCR analysis; type: functional, cell-based; procedure, shortened: as §5
[9] = target: T1, Protein cereblon/Histone-lysine N-methyltransferase EZH2 (Homo sapiens); assay: PROTAC activity at CRBN E3 ligase/EZH2 in PRC2 complex in human SK-OV-3 cells assessed as induction of EZH2 degradation by measuring reduction in EZH2 protein level at 1 uM incubated for 48 hrs by Western blot analysis; type: cell-based; procedure, shortened: as §3
[10] = target: T1, Protein cereblon/Histone-lysine N-methyltransferase EZH2 (Homo sapiens); assay: PROTAC activity at CRBN E3 ligase/EZH2 in PRC2 complex in human WSUDLCL2 cells assessed as downregulation of EED expression at 1 uM pretreated with EPZ6438 for 4 hrs followed by compound addition and measured after 48 hrs by Western blot analysis; type: cell-based; procedure, shortened: as §1
[11] = target: T1, Protein cereblon/Histone-lysine N-methyltransferase EZH2 (Homo sapiens); assay: PROTAC activity at CRBN E3 ligase/EZH2 in PRC2 complex in human WSUDLCL2 cells assessed as reduction in H3K27me3 level incubated for 48 hrs by Western blot analysis; type: cell-based; details: dose 1-10 µM; procedure, shortened: as §4
[12] = target: T1, Protein cereblon/Histone-lysine N-methyltransferase EZH2 (Homo sapiens); assay: PROTAC activity at CRBN E3 ligase/EZH2 in PRC2 complex in human WSUDLCL2 cells assessed as downregulation of RbAp48 expression at 1 uM pretreated with EPZ6438 for 4 hrs followed by compound addition and measured after 48 hrs by Western blot analysis; type: cell-based; procedure, shortened: as §1
[13] = target: Polycomb protein SUZ12 (Homo sapiens) (UniProt Q15022); assay: Binding affinity to SUZ12 in human WSUDLCL2 cells assessed as thermal stability by measuring shift in temperature at 60 uM pretreated with proteasome inhibitor MG132 for 1 hr followed by compound addition incubated for 2 hrs by cellular thermal shift based Western blot analysis; type: cell-based
Chain of Polycomb protein SUZ12 (Homo sapiens) (Q15022 whole entry): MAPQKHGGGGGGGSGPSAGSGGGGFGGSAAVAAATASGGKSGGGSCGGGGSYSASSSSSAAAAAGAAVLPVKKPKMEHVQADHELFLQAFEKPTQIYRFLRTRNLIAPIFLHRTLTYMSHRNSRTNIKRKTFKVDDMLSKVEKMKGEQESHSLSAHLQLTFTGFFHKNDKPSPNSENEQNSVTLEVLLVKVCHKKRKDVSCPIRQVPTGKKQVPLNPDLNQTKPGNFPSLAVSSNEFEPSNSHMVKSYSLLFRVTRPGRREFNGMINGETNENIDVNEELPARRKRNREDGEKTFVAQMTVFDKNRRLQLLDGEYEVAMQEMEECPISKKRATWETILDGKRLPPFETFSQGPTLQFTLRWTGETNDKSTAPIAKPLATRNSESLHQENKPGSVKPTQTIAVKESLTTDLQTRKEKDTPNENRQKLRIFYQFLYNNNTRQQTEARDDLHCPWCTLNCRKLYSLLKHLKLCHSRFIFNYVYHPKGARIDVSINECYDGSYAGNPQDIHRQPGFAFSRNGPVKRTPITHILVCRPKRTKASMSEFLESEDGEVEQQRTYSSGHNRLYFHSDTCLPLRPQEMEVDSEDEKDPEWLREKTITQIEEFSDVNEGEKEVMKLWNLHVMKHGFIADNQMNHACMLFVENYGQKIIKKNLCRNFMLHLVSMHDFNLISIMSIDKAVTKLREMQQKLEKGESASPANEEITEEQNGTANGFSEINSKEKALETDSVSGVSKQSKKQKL
Procedure, shortened: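 Cellular thermal shift: cells suspended at 1.5 × 10⁶/mL and pretreated with MG-132 (5 μM, 1 h), then given 60 μM compound for 2 h with a DMSO control. Cells were lysed in RIPA with cocktail for 1 h. Supernatant aliquots were heated 6 min at 45, 48, 51, 54, 57 and 60 °C and centrifuged 15 min. Soluble protein was immunoblotted; bands quantified by densitometry; three independent experiments.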

WSUDLCL2 = assay: Antiproliferative activity against human WSUDLCL2 cells harboring EZH2-Y641F mutant assessed as inhibition of cell growth incubated for 3 to 7 days by optical microscopic analysis (Rvb= 4.92 uM); type: functional, cell-based

CCN(c1cc(-c2ccc(CN3CCN(CCCCCCCOc4cccc5c4C(=O)N(C4CCC(=O)NC4=O)C5=O)CC3)cc2)cc(C(=O)NCc2c(C)cc(C)[nH]c2=O)c1C)C1CCOCC1 (configuration not stated)
Activity [1]: inactive | Activity [2]: Active | Activity [3]: inactive | Activity [4]: Active | Activity [5]: Active | Activity (NCI-H1299): Active | Activity [6]: Active | Activity [7]: inactive | Activity [8]: Dose-Dependent Effect | Activity (MDA-MB-468): Active | Activity (A549): Active | Activity [9]: Active | Activity [10]: inactive | Activity [11]: Dose-Dependent Effect | Activity [12]: inactive | Activity [13]: inactive | IC50 (WSUDLCL2): 3.69 µM
